According to ChEMBL document CHEMBL3525900, “Pharmacokinetics, distribution, and metabolism of [14C]sunitinib in rats, monkeys, and humans” (Drug Metab Dispos, 2012):

Experiments:
[1] = Drug concentration in female Lister Hooded pigmented rat lachrymal gland assessed as radioactivity per gram of tissue at 20 mg/kg administered as single dose via gastric gavage measured after 24 hrs by autoradiographic analysis; format: ADME, organism-based; design: dose 20 mg/kg, dosed compound name [14C]Sunitinib; settings: in vivo, po
In short: (§1)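 Lister Hooded (pigmented) rats, ca 7-8 weeks old, acclimated 7 days, given [14C]sunitinib L-malate by gastric gavage at 20 mg/kg (15 mg freebase/kg, 100 µCi/kg). One male and one female killed by CO2 at 24, 72, 168 and 336 h. Carcasses frozen in solid CO2/hexane and embedded in frozen cellulose. 30 µm sagittal cryosections were freeze-dried. Tissue radioactivity measured by quantitative whole-body autoradiography against calibration standards, with background subtracted.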

[2] = system: Liver; assay: Drug concentration in male albino rat liver assessed as radioactivity per gram of tissue at 20 mg/kg administered as single dose via gastric gavage measured after 6 hrs by autoradiographic analysis; format: ADME, organism-based; design: dose 20 mg/kg, dosed compound name [14C]Sunitinib; settings: in vivo, po
[3] = Drug concentration in male Lister Hooded pigmented rat preputial gland assessed as radioactivity per gram of tissue at 20 mg/kg administered as single dose via gastric gavage measured after 72 hrs by autoradiographic analysis; format: ADME, organism-based; design: dose 20 mg/kg, dosed compound name [14C]Sunitinib; settings: in vivo, po
[4] = system: Heart; assay: Drug concentration in male albino rat heart assessed as radioactivity per gram of tissue at 20 mg/kg administered as single dose via gastric gavage measured after 3 hrs by autoradiographic analysis; format: ADME, organism-based; design: dose 20 mg/kg, dosed compound name [14C]Sunitinib; settings: in vivo, po
[5] = system: Adrenal; assay: Drug concentration in female albino rat adrenal assessed as radioactivity per gram of tissue at 20 mg/kg administered as single dose via gastric gavage measured after 24 hrs by autoradiographic analysis; format: ADME, organism-based; design: dose 20 mg/kg, dosed compound name [14C]Sunitinib; settings: in vivo, po
In short: (§2)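 Sprague Dawley (albino) rats, ca 7-8 weeks old, received a single gastric-gavage dose of [14C]sunitinib L-malate at 20 mg/kg (15 mg freebase/kg, 100 µCi/kg). One animal per sex killed by CO2 at 3, 6, 24, 72 and 168 h, then frozen in CO2/hexane. 30 µm sagittal sections were cut and freeze-dried. Radioactivity per gram quantified by whole-body autoradiography using regression against standards. LOQ 0.04–0.06 µg freebase equiv/g.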

[6] = Drug concentration in male albino rat testis assessed as radioactivity per gram of tissue at 20 mg/kg administered as single dose via gastric gavage measured after 3 hrs by autoradiographic analysis; format: ADME, organism-based; design: dose 20 mg/kg, dosed compound name [14C]Sunitinib; settings: in vivo, po
[7] = system: Heart; assay: Drug concentration in male albino rat heart assessed as radioactivity per gram of tissue at 20 mg/kg administered as single dose via gastric gavage measured after 24 hrs by autoradiographic analysis; format: ADME, organism-based; design: dose 20 mg/kg, dosed compound name [14C]Sunitinib; settings: in vivo, po
[8] = system: Cynomolgus monkey; assay: AUC (0 to infinity) as total radioactivity in male cynomolgus monkey plasma at 6 mg/kg, po administered as single dose by LC/MS/MS analysis; format: ADME, organism-based, Macaca fascicularis; design: time infinity, dose 6 mg/kg, dosed compound name [14C]Sunitinib, route oral; settings: in vivo
In short: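 Cynomolgus monkeys of both sexes received one oral gavage of [14C]sunitinib L-malate at 6 mg/kg (37 µCi/kg). Femoral-vein blood was taken into heparin from 0.5 to 336 h. Plasma was kept cold and protected from light, then stored at -80 °C. Total radioactivity was by scintillation counting and sunitinib by methanol-extraction LC-MS-MS. Cmax was from raw data, t½ from the log-linear terminal slope, AUC(0-∞) by linear trapezoidal rule.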

[9] = system: Liver; assay: Drug concentration in female albino rat liver assessed as radioactivity per gram of tissue at 20 mg/kg administered as single dose via gastric gavage measured after 3 hrs by autoradiographic analysis; format: ADME, organism-based; design: dose 20 mg/kg, dosed compound name [14C]Sunitinib; settings: in vivo, po
In short: (§3)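 Sprague Dawley albino rats, ca 7-8 weeks old, dosed once by gastric gavage with [14C]sunitinib L-malate (15 mg freebase/kg, 100 µCi/kg). One male and one female killed by CO2 at 3, 6, 24, 72 and 168 h. Carcasses frozen in solid CO2/hexane, embedded and cut into 30 µm sagittal sections, then freeze-dried. Radioactivity quantified by whole-body autoradiography against standards by regression, background subtracted.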

[10] = Drug concentration in female Lister Hooded pigmented rat skeletal muscle assessed as radioactivity per gram of tissue at 20 mg/kg administered as single dose via gastric gavage measured after 24 hrs by autoradiographic analysis; format: ADME, organism-based; design: dose 20 mg/kg, dosed compound name [14C]Sunitinib; settings: in vivo, po; in short: as §1
[11] = system: Brain; assay: Drug concentration in male albino rat brain assessed as radioactivity per gram of tissue at 20 mg/kg administered as single dose via gastric gavage measured after 72 hrs by autoradiographic analysis; format: ADME, organism-based; design: dose 20 mg/kg, dosed compound name [14C]Sunitinib; settings: in vivo, po
[12] = Drug concentration in male Lister Hooded pigmented rat pituitary gland assessed as radioactivity per gram of tissue at 20 mg/kg administered as single dose via gastric gavage measured after 24 hrs by autoradiographic analysis; format: ADME, organism-based; design: dose 20 mg/kg, dosed compound name [14C]Sunitinib; settings: in vivo, po
[13] = Drug concentration in female Lister Hooded pigmented rat eye assessed as radioactivity per gram of tissue at 20 mg/kg administered as single dose via gastric gavage measured after 336 hrs by autoradiographic analysis; format: ADME, organism-based; design: dose 20 mg/kg, dosed compound name [14C]Sunitinib; settings: in vivo, po; in short: as §1
[14] = system: Small intestine; assay: Drug concentration in male Lister Hooded pigmented rat small intestine assessed as radioactivity per gram of tissue at 20 mg/kg administered as single dose via gastric gavage measured after 72 hrs by autoradiographic analysis; format: ADME, organism-based; design: dose 20 mg/kg, dosed compound name [14C]Sunitinib; settings: in vivo, po
[15] = system: Liver; assay: Drug concentration in male albino rat liver assessed as radioactivity per gram of tissue at 20 mg/kg administered as single dose via gastric gavage measured after 72 hrs by autoradiographic analysis; format: ADME, organism-based; design: dose 20 mg/kg, dosed compound name [14C]Sunitinib; settings: in vivo, po
[16] = system: Liver; assay: Drug concentration in male Lister Hooded pigmented rat liver assessed as radioactivity per gram of tissue at 20 mg/kg administered as single dose via gastric gavage measured after 24 hrs by autoradiographic analysis; format: ADME, organism-based; design: dose 20 mg/kg, dosed compound name [14C]Sunitinib; settings: in vivo, po
[17] = system: Adrenal; assay: Drug concentration in male albino rat adrenal assessed as radioactivity per gram of tissue at 20 mg/kg administered as single dose via gastric gavage measured after 168 hrs by autoradiographic analysis; format: ADME, organism-based; design: dose 20 mg/kg, dosed compound name [14C]Sunitinib; settings: in vivo, po
[18] = Drug concentration in female Lister Hooded pigmented rat uveal tract assessed as radioactivity per gram of tissue at 20 mg/kg administered as single dose via gastric gavage measured after 24 hrs by autoradiographic analysis; format: ADME, organism-based; design: dose 20 mg/kg, dosed compound name [14C]Sunitinib; settings: in vivo, po; in short: as §1
[19] = system: Harderian gland; assay: Drug concentration in female albino rat harderian gland assessed as radioactivity per gram of tissue at 20 mg/kg administered as single dose via gastric gavage measured after 6 hrs by autoradiographic analysis; format: ADME, organism-based; design: dose 20 mg/kg, dosed compound name [14C]Sunitinib; settings: in vivo, po; in short: as §3
[20] = system: Kidney; assay: Drug concentration in female albino rat kidney assessed as radioactivity per gram of tissue at 20 mg/kg administered as single dose via gastric gavage measured after 72 hrs by autoradiographic analysis; format: ADME, organism-based; design: dose 20 mg/kg, dosed compound name [14C]Sunitinib; settings: in vivo, po; in short: as §3
[21] = Drug recovery in urine of female Sprague-Dawley rat at 5 mg/kg, iv administered as single dose during 0 to 72 hrs by liquid scintillation counting; format: ADME, organism-based; design: dose 5 mg/kg, dosed compound name [14C]Sunitinib, route intravenous; settings: in vivo
[22] = system: Zone of skin; assay: Drug concentration in female albino rat abdomen skin assessed as radioactivity per gram of tissue at 20 mg/kg administered as single dose via gastric gavage measured after 6 hrs by autoradiographic analysis; format: ADME, organism-based; design: dose 20 mg/kg, dosed compound name [14C]Sunitinib; settings: in vivo, po; in short: as §2
[23] = system: Ovary; assay: Drug concentration in female albino rat ovary assessed as radioactivity per gram of tissue at 20 mg/kg administered as single dose via gastric gavage measured after 3 hrs by autoradiographic analysis; format: ADME, organism-based, Female gonad; design: dose 20 mg/kg, dosed compound name [14C]Sunitinib; settings: in vivo, po
In short: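 Sprague Dawley (albino) and Lister Hooded (pigmented) rats, ca 7-8 weeks old, 179-310 g, acclimated 7 days. Single gavage dose of [14C]sunitinib L-malate (15 mg freebase/kg, 100 µCi/kg). One male and one female killed by CO2 per time point: albino at 3, 6, 24, 72, 168 h; pigmented at 24, 72, 168, 336 h. Carcasses frozen in solid CO2/hexane, 30 µm sagittal sections freeze-dried. Tissue radioactivity read by quantitative whole-body autoradiography against regression of standards, mean background subtracted.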

[24] = system: Lung; assay: Drug concentration in female albino rat lung assessed as radioactivity per gram of tissue at 20 mg/kg administered as single dose via gastric gavage measured after 6 hrs by autoradiographic analysis; format: ADME, organism-based; design: dose 20 mg/kg, dosed compound name [14C]Sunitinib; settings: in vivo, po; in short: as §3
[25] = system: Zone of skin; assay: Drug concentration in male albino rat abdomen skin assessed as radioactivity per gram of tissue at 20 mg/kg administered as single dose via gastric gavage measured after 72 hrs by autoradiographic analysis; format: ADME, organism-based; design: dose 20 mg/kg, dosed compound name [14C]Sunitinib; settings: in vivo, po

CCN(CC)CCNC(=O)c1c(C)[nH]c(/[14CH]=C2\C(=O)Nc3ccc(F)cc32)c1C.O=C(O)C[C@H](O)C(=O)O
Radiolabel recovery [1]: 2.05 ugequiv
Radiolabel recovery [2]: 10.7 ugequiv
Radiolabel recovery [3]: 7.84 ugequiv
Radiolabel recovery [4]: 5.58 ugequiv
Radiolabel recovery [5]: 7.65 ugequiv
Radiolabel recovery [6]: 0.79 ugequiv
Radiolabel recovery [7]: 0.36 ugequiv
AUC [8]: 9095 ng.Eq.hr/ml
Radiolabel recovery [9]: 19.89 ugequiv
Radiolabel recovery [10]: 0.25 ugequiv
Radiolabel recovery [11]: 0.07 ugequiv
Radiolabel recovery [12]: 7.71 ugequiv
Radiolabel recovery [13]: 56.9 ugequiv
Radiolabel recovery [14]: 0.07 ugequiv
Radiolabel recovery [15]: 0.24 ugequiv
Radiolabel recovery [16]: 2.09 ugequiv
Radiolabel recovery [17]: 0.31 ugequiv
Radiolabel recovery [18]: 124.52 ugequiv
Radiolabel recovery [19]: 14.12 ugequiv
Radiolabel recovery [20]: 0.39 ugequiv
Radiolabel recovery [21]: 9.1%
Radiolabel recovery [22]: 4.73 ugequiv
Radiolabel recovery [23]: 10.92 ugequiv
Radiolabel recovery [24]: 16.19 ugequiv
Radiolabel recovery [25]: 0.27 ugequiv
